Test: Toxicity liver stage against HepG2, at 10uM
Assay type: cell-based
Set-up: test concentration 10 uM, cell line HepG2-A16-CD81EGFP
Settings: human, HepG2-A16-CD81EGFP cells; read-out: INHIBITION
Summary of the method: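 Uninfected HepG2-A16-CD81EGFP cells, 3 × 10^3 per well, 1536-well, plated on prespotted compound at 10 μM final, parasite-free screening media added to match infected plates; puromycin 10 μM positive, DMSO 0.5% negative; run in parallel with 48 h PbLuc assay at 37 °C, 5% CO2; viability by CellTiter-Glo luminescence, normalized to controls.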

Question: Which cytotoxicity at 10 µM does the source give for `Cc1ccc(C(=O)N2C[C@@H]3CCCO[C@@H]3[C@H](N3CCCC3)C2)cn1` here?
Answer: -3.8%

Question: With `Cc1cc(NC(=O)c2ccc(C)c(F)c2)[nH]n1` as the molecule, how does the cytotoxicity at 10 µM read?
Answer: -42.1%

Question: With `CCCN1CCCn2nc(CNS(=O)(=O)c3ccc(C)cc3)cc2C1` as the molecule, how does the cytotoxicity at 10 µM read?
Answer: 1.6%

Question: Which cytotoxicity at 10 µM does the source give for `NC(=O)NC(=O)CN1CCN(c2nccs2)CC1` here?
Answer: -17.9%

Question: For `Cc1ccc(SCCN(C)C(=O)c2cn(CCN)nn2)cc1`, which cytotoxicity at 10 µM is on record?
Answer: -4.7%

Question: With `Cc1nc(COc2ccc(CNCCn3cccn3)cc2)cs1` as the molecule, how does the cytotoxicity at 10 µM read?
Answer: -8.96%

Question: For `O=C(c1cccnc1SC/C=C/c1ccccc1)N1CCOCC(O)C1` (centres undefined), which cytotoxicity at 10 µM is on record?
Answer: -2.42%

Question: Which cytotoxicity at 10 µM does the source give for `Cc1ccccc1C(=O)N1CC[C@@H]2CN(c3ncccn3)CCO[C@@H]2C1` here?
Answer: -72.4%

Question: For `CS(=O)(=O)c1ccc(-c2c[nH]c([C@@H]3COCCN3)n2)cc1`, which cytotoxicity at 10 µM is on record?
Answer: 5.29%

Question: Which cytotoxicity at 10 µM does the source give for `Cc1cc(-c2cncnc2)nc(C2CCCN2S(C)(=O)=O)n1` (centres undefined) here?
Answer: -6.21%

Question: Which cytotoxicity at 10 µM does the source give for `Cc1ccc(OCCC(=O)N2CCCC(n3nc(C)nc3C)C2)cc1` (centres undefined) here?
Answer: -2.15%

Question: With `Cn1nccc1CNC(=O)CCn1nc(C(F)(F)F)c(Cl)c1C1CC1` as the molecule, how does the cytotoxicity at 10 µM read?
Answer: -3.33%

Question: With `Cc1nc(CNC(C)c2cccc(S(=O)(=O)N(C)C)c2)no1` (centres undefined) as the molecule, how does the cytotoxicity at 10 µM read?
Answer: 0.956%

Question: Which cytotoxicity at 10 µM does the source give for `CCc1ccc(CN2CCC3(CC2)CC(N2CCN(C)CC2)CO3)cc1` (centres undefined) here?
Answer: -2.88%

Question: Which cytotoxicity at 10 µM does the source give for `Cc1c[nH]nc1C1CN(c2cnccn2)CCO1` (centres undefined) here?
Answer: 4.34%

Question: Which cytotoxicity at 10 µM does the source give for `COCC1CC2(CCN(Cc3cnn(C)c3)CC2)CN1C(C)C` (centres undefined) here?
Answer: 2.91%

Question: For `Cc1nc(CN2CCN(c3cncc(Cl)n3)CC2)no1`, which cytotoxicity at 10 µM is on record?
Answer: 6.45%

Question: For `CN(c1cccnc1N1CCCC1)S(=O)(=O)c1cccnc1`, which cytotoxicity at 10 µM is on record?
Answer: 0.981%

Question: For `CCC(C)n1c(SCC(=O)N2CCOCC2)nc2cc(C)[nH]c2c1=O` (centres undefined), which cytotoxicity at 10 µM is on record?
Answer: 7.94%

Question: For `Cc1cc(NCCNS(C)(=O)=O)nc2cc3c(cc12)CCC3`, which cytotoxicity at 10 µM is on record?
Answer: 2.9%

Question: With `O=C(Nc1cccnc1)C1CN(C(=O)c2ccc3c(c2)OCO3)C1` as the molecule, how does the cytotoxicity at 10 µM read?
Answer: -11.7%

Question: With `Cc1ncc2c(n1)CN(Cc1nc(C)c(C)o1)CC2` as the molecule, how does the cytotoxicity at 10 µM read?
Answer: -4.32%

Question: With `c1ccc(CO[C@@H]2C[C@H]3CN(c4ncccn4)CCN3C2)cc1` as the molecule, how does the cytotoxicity at 10 µM read?
Answer: 0.472%

Question: Which cytotoxicity at 10 µM does the source give for `CSCCC(=O)N1CCCN(c2ccccc2C)CC1` here?
Answer: -9.31%

Question: Which cytotoxicity at 10 µM does the source give for `Cc1nc(-c2ccccc2)n(CC(=O)NC(C2CC2)C2CC2)n1` here?
Answer: 11%

Question: For `CCc1cc(-c2cc[nH]n2)nc(N2CCOCC2)n1`, which cytotoxicity at 10 µM is on record?
Answer: 7.04%

Question: Which cytotoxicity at 10 µM does the source give for `CC(=O)N1Cc2ccccc2C[C@H]1C(=O)Nc1ccccn1` here?
Answer: -3.09%

Question: For `CO[C@@H]1CCN(C(=O)c2cnoc2C)[C@H]1Cc1ccccc1`, which cytotoxicity at 10 µM is on record?
Answer: -72.3%

Question: Which cytotoxicity at 10 µM does the source give for `CC(=O)N1CCC(c2cc(C(F)(F)F)n3ccnc3n2)CC1` here?
Answer: 1.56%

Question: For `Cc1nn(C)c(N(C)C)c1CNC(C)COc1cccc(F)c1` (centres undefined), which cytotoxicity at 10 µM is on record?
Answer: -4.96%

Question: With `O=C(O)C1(n2cccn2)CCN(Cc2nc(-c3ccccc3)no2)CC1` as the molecule, how does the cytotoxicity at 10 µM read?
Answer: 6.74%

Question: Which cytotoxicity at 10 µM does the source give for `O=C(C[C@@H]1COC[C@H]2CN(Cc3ccsc3)C[C@@H]12)N1CCCC1` here?
Answer: 1.64%

Question: Which cytotoxicity at 10 µM does the source give for `O=C(Cc1csc(-c2ccccc2Cl)n1)NCc1cccc(C(=O)O)c1` here?
Answer: -3.67%

Question: For `c1ccc(-c2cnc(CNC3CCCN(c4cccnn4)C3)o2)cc1` (centres undefined), which cytotoxicity at 10 µM is on record?
Answer: 0.993%

Question: Which cytotoxicity at 10 µM does the source give for `CS(=O)(=O)N1CCN(CC(=O)Nc2cccc(Cl)c2)CC1` here?
Answer: -50.8%

Question: Which cytotoxicity at 10 µM does the source give for `CCN(CC(C)O)C(=O)Nc1cnn(CCOC)c1` (centres undefined) here?
Answer: -11.6%

Question: Which cytotoxicity at 10 µM does the source give for `Cn1cc(C(=O)N[C@H]2CN(S(C)(=O)=O)[C@@H]3CCCO[C@H]23)cn1` here?
Answer: -16%

Question: For `O=C(CCn1cccn1)N1CCC(c2nnc(-c3ccsc3)o2)CC1`, which cytotoxicity at 10 µM is on record?
Answer: 4.25%

Question: Which cytotoxicity at 10 µM does the source give for `COc1ccc(CC2(CO)CCN(c3cc(C#N)ccn3)CC2)cc1` here?
Answer: 8.86%

Question: With `O[C@@H]1CCN(CC2CC2)[C@H]1Cc1ccccc1` as the molecule, how does the cytotoxicity at 10 µM read?
Answer: 3.57%

Question: With `CC(=O)N1CC2(CCNCC2)c2cc(Cl)ccc21` as the molecule, how does the cytotoxicity at 10 µM read?
Answer: -0.655%

Question: Which cytotoxicity at 10 µM does the source give for `O=C(NCC1CC1)C1CCCN(c2cccc(C(F)(F)F)n2)C1` (centres undefined) here?
Answer: 8.21%

Question: Which cytotoxicity at 10 µM does the source give for `O=C(c1ccc(F)c(F)c1)N1C[C@H]2CNC[C@H]2C1` here?
Answer: 5.82%

Question: Which cytotoxicity at 10 µM does the source give for `O=C(CCN1CCCC1=O)NCc1cccnc1Oc1ccccc1` here?
Answer: -7.47%

Question: For `CC(C)(C)C(O)CN1CCN(CCOCC(F)(F)F)CC1` (centres undefined), which cytotoxicity at 10 µM is on record?
Answer: -2.02%

Question: Which cytotoxicity at 10 µM does the source give for `CC(=O)Nc1nc(COc2nc(C)no2)cs1` here?
Answer: -16.6%

Question: For `c1cc(CN2CC[C@H]3CO[C@H](CN4CCOCC4)[C@H]3C2)cs1`, which cytotoxicity at 10 µM is on record?
Answer: 4.91%

Question: With `Cc1cc(-c2cnc(N3CCNC(=O)C3)nc2-c2ccncc2)on1` as the molecule, how does the cytotoxicity at 10 µM read?
Answer: -25%

Question: With `COc1ccc(S(=O)(=O)N2CCC[C@@H]3CN(C(=O)C4CC4)C[C@@H]32)cc1F` as the molecule, how does the cytotoxicity at 10 µM read?
Answer: 3.75%

Question: For `N[C@H]1CN(C(=O)c2ccccc2Oc2ccccc2)C[C@@H]1C1CC1`, which cytotoxicity at 10 µM is on record?
Answer: -0.948%

Question: Which cytotoxicity at 10 µM does the source give for `Cc1ccnc(N2CCN(C[C@]3(O)CCCN4CCCC[C@@H]43)CC2)c1` here?
Answer: 3.78%

Question: With `CN1CC(=O)N(c2cnn(C)c2)CC12CCN(Cc1nccn1C)C2` (centres undefined) as the molecule, how does the cytotoxicity at 10 µM read?
Answer: -15.3%

Question: Which cytotoxicity at 10 µM does the source give for `CN1C[C@@H]2CN(C(=O)NCc3cccc(F)c3)CCC[C@]2(C(=O)O)C1` here?
Answer: 1.14%

Question: Which cytotoxicity at 10 µM does the source give for `COc1ccc(CNc2c(C)cnc3c2c(=O)n(C)c(=O)n3C)cc1` here?
Answer: 2.9%

From ChEMBL document CHEMBL4513216, “Probing the Open Global Health Chemical Diversity Library for Multistage-Active Starting Points for Next-Generation Antimalarials” (ACS Infect Dis, 2020)
